According to ChEMBL document CHEMBL1153560, “In vitro activities of doripenem and six comparator drugs against 423 aerobic and anaerobic bacterial isolates from infected diabetic foot wounds” (2008):
Converted amounts (≈) assume the structure as drawn.

Assays:
Type in all cases: functional
Corynebacterium striatum = experiment: Antibacterial activity against Corynebacterium striatum isolated from patient with diabetic foot infection after 48 hrs by broth microdilution method
In short: (§1)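 Isolates were subcultured on Trypticase soy blood agar. Broth microdilution used cation-adjusted Mueller-Hinton broth with lysed horse blood, in-house trays of twofold drug dilutions stored at −70°C. Colonies from overnight growth gave a final inoculum of about 5 × 10^5 CFU/ml. Trays were read after 18 to 24 h at 37°C, up to 48 h for some strains.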

Corynebacterium accolens = experiment: Antibacterial activity against Corynebacterium accolens isolated from patient with diabetic foot infection after 48 hrs by broth microdilution method; in short: as §1
[1] = test system: Corynebacterium minutissimum; experiment: Antibacterial activity against Corynebacterium minutissimum isolated from patient with diabetic foot infection assessed as percent resistant isolates after 48 hrs by broth microdilution method
In short: (§2)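 Isolates subcultured on Trypticase soy blood agar. Broth microdilution in cation-adjusted Mueller-Hinton broth with lysed horse blood, using in-house twofold dilution trays stored at −70°C. Inoculum from overnight colonies at about 5 × 10^5 CFU/ml final. Read after 18 to 24 h at 37°C, up to 48 h for some Corynebacterium strains.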

Corynebacterium jeikeium = experiment: Antibacterial activity against Corynebacterium jeikeium isolated from patient with diabetic foot infection after 48 hrs by broth microdilution method; in short: as §1
[2] = test system: Streptococcus dysgalactiae subsp. equisimilis; experiment: Antibacterial activity against Streptococcus dysgalactiae subsp. equisimilis isolated from patient with diabetic foot infection after 18 to 24 hrs by broth microdilution method
In short: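 Streptococcal isolates were subcultured on Trypticase soy blood agar. Broth microdilution used cation-adjusted Mueller-Hinton broth with lysed horse blood, in in-house trays of serial twofold drug dilutions stored at −70°C. Overnight colonies were suspended to a final inoculum of approximately 5 × 10^5 CFU/ml. MIC was read after 18 to 24 h incubation at 37°C.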

Streptococcus pyogenes = experiment: Antibacterial activity against Streptococcus pyogenes isolated from patient with diabetic foot infection assessed as percent resistant isolates after 18 to 24 hrs by broth microdilution method
In short: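 Isolates subcultured on Trypticase soy blood agar. MICs by broth microdilution in cation-adjusted Mueller-Hinton broth with lysed horse blood, in in-house trays of serial twofold drug dilutions stored at −70°C. Colonies from overnight growth were suspended to a final inoculum of about 5 × 10^5 CFU/ml. Read after 18–24 h at 37°C.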

Corynebacterium xerosis = experiment: Antibacterial activity against Corynebacterium xerosis isolated from patient with diabetic foot infection assessed as percent resistant isolates after 48 hrs by broth microdilution method; in short: as §2
[3] = test system: Corynebacterium urealyticum; experiment: Antibacterial activity against Corynebacterium urealyticum isolated from patient with diabetic foot infection assessed as percent resistant isolates after 48 hrs by broth microdilution method; in short: as §2
Staphylococcus aureus = experiment: Antibacterial activity against methicillin-sensitive Staphylococcus aureus isolated from patient with diabetic foot infection assessed as percent resistant isolates after 18 to 24 hrs by broth microdilution method
In short: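 Isolates grown on Trypticase soy blood agar, then tested by broth microdilution in unsupplemented cation-adjusted Mueller-Hinton broth. In-house trays held serial twofold drug dilutions and were stored at −70°C. Overnight colonies were suspended to a final inoculum near 5 × 10^5 CFU/ml, and trays read after 18–24 h at 37°C. QC strains: S. aureus ATCC 29213, E. coli ATCC 25922.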

[4] = test system: Corynebacterium minutissimum; experiment: Antibacterial activity against Corynebacterium minutissimum isolated from patient with diabetic foot infection after 48 hrs by broth microdilution method; in short: as §1
[5] = test system: Staphylococcus lugdunensis; experiment: Antibacterial activity against Staphylococcus lugdunensis isolated from patient with diabetic foot infection assessed as percent resistant isolates after 18 to 24 hrs by broth microdilution method
In short: (§3)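 Aerobes subcultured on Trypticase soy blood agar, then broth microdilution in cation-adjusted Mueller-Hinton broth. Trays prepared in-house with twofold dilutions and stored at −70°C. Overnight colonies suspended to about 5 × 10^5 CFU/ml final. Read after 18 to 24 h at 37°C. QC strains included S. aureus ATCC 29213 and E. coli ATCC 25922.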

[6] = test system: Corynebacterium aurimucosum; experiment: Antibacterial activity against Corynebacterium aurimucosum isolated from patient with diabetic foot infection assessed as percent resistant isolates after 48 hrs by broth microdilution method; in short: as §2
Streptococcus agalactiae = experiment: Antibacterial activity against Streptococcus agalactiae isolated from patient with diabetic foot infection assessed as percent resistant isolates after 18 to 24 hrs by broth microdilution method
In short: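 Streptococci subcultured on Trypticase soy blood agar and tested by broth microdilution in cation-adjusted Mueller-Hinton broth with lysed horse blood. In-house twofold dilution trays stored at −70°C. About 5 × 10^5 CFU/ml final inoculum from overnight colonies. Read after 18 to 24 h at 37°C.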

[7] = test system: Corynebacterium amycolatum; experiment: Antibacterial activity against Corynebacterium amycolatum isolated from patient with diabetic foot infection after 48 hrs by broth microdilution method; in short: as §1
[8] = test system: Staphylococcus haemolyticus; experiment: Antibacterial activity against Staphylococcus haemolyticus isolated from patient with diabetic foot infection assessed as percent resistant isolates after 18 to 24 hrs by broth microdilution method
Escherichia coli [9] = experiment: Antibacterial activity against Escherichia coli isolated from patient with diabetic foot infection assessed as percent resistant isolates after 18 to 24 hrs by broth microdilution method; in short: as §3
Proteus mirabilis [10] = experiment: Antibacterial activity against Proteus mirabilis isolated from patient with diabetic foot infection after 18 to 24 hrs by broth microdilution method
In short: (§4)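 Isolates were subcultured on Trypticase soy blood agar and tested by broth microdilution in cation-adjusted Mueller-Hinton broth. In-house trays of twofold drug dilutions were stored at −70°C. Overnight colonies gave a final inoculum of about 5 × 10^5 CFU/ml. Plates were read after 18 to 24 h at 37°C.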

Pseudomonas aeruginosa [11] = experiment: Antibacterial activity against Pseudomonas aeruginosa isolated from patient with diabetic foot infection after 18 to 24 hrs by broth microdilution method; in short: as §4
Proteus mirabilis [12] = experiment: Antibacterial activity against Proteus mirabilis isolated from patient with diabetic foot infection assessed as percent resistant isolates after 18 to 24 hrs by broth microdilution method; in short: as §3
Pseudomonas aeruginosa [13] = experiment: Antibacterial activity against Pseudomonas aeruginosa isolated from patient with diabetic foot infection assessed as percent resistant isolates after 18 to 24 hrs by broth microdilution method; in short: as §3
Klebsiella pneumoniae = experiment: Antibacterial activity against Klebsiella pneumoniae isolated from patient with diabetic foot infection assessed as percent resistant isolates after 18 to 24 hrs by broth microdilution method; in short: as §3
Klebsiella oxytoca = experiment: Antibacterial activity against Klebsiella oxytoca isolated from patient with diabetic foot infection after 18 to 24 hrs by broth microdilution method; in short: as §4
Providencia rettgeri = experiment: Antibacterial activity against Proteus rettgeri isolated from patient with diabetic foot infection after 18 to 24 hrs by broth microdilution method; in short: as §4
Klebsiella aerogenes = experiment: Antibacterial activity against Enterobacter aerogenes isolated from patient with diabetic foot infection after 18 to 24 hrs by broth microdilution method; in short: as §4
Escherichia coli [14] = experiment: Antibacterial activity against Escherichia coli isolated from patient with diabetic foot infection after 18 to 24 hrs by broth microdilution method; in short: as §4

SMILES	MIC50 (Corynebacterium striatum)	MIC90 (Corynebacterium striatum)	MIC50 (Corynebacterium accolens)	MIC90 (Corynebacterium accolens)	MIC50 (Corynebacterium jeikeium)	MIC90 (Corynebacterium jeikeium)	MIC50 [2]	MIC90 [2]	Activity (Streptococcus pyogenes)	Activity (Staphylococcus aureus)	MIC50 [4]	MIC90 [4]	Activity [5]	Activity (Streptococcus agalactiae)	MIC50 [7]	MIC90 [7]	Activity [8]	Activity (Escherichia coli [9])	MIC50 (Proteus mirabilis [10])	MIC90 (Proteus mirabilis [10])	other results
CCC[C@@H]1C[C@@H](C(=O)N[C@@H]([C@H]2O[C@H](SC)[C@H](O)[C@@H](O)[C@H]2O)[C@H](C)Cl)N(C)C1 [CLINDAMYCIN]	2 µg/mL (≈ 4.71 µM)	> 64 µg/mL	2 µg/mL (≈ 4.71 µM)	> 64 µg/mL	> 64 µg/mL	> 64 µg/mL	0.125 µg/mL (≈ 0.294 µM)	> 64 µg/mL	13%	0%	> 64 µg/mL	> 64 µg/mL	13%	33%	> 64 µg/mL	> 64 µg/mL	13%				Activity [1]: 100%; Activity (Corynebacterium xerosis): 78%; Activity [3]: 100%; Activity [6]: 100%
C[C@@H](O)[C@H]1C(=O)N2C(C(=O)O)=C(S[C@@H]3CN[C@H](CNS(N)(=O)=O)C3)[C@H](C)[C@H]12 [DORIPENEM]	0.125 µg/mL (≈ 0.297 µM)	0.25 µg/mL (≈ 0.595 µM)	0.125 µg/mL (≈ 0.297 µM)	0.25 µg/mL (≈ 0.595 µM)	1 µg/mL (≈ 2.38 µM)	8 µg/mL (≈ 19 µM)	≤ 0.015 µg/mL	≤ 0.015 µg/mL	0%	0%	1 µg/mL (≈ 2.38 µM)	8 µg/mL (≈ 19 µM)	0%	0%	1 µg/mL (≈ 2.38 µM)	8 µg/mL (≈ 19 µM)	73%	0%	0.125 µg/mL (≈ 0.297 µM)	0.25 µg/mL (≈ 0.595 µM)	MIC50 (Pseudomonas aeruginosa [11]): 0.25 µg/mL (≈ 0.595 µM); MIC90 (Pseudomonas aeruginosa [11]): 2 µg/mL (≈ 4.76 µM); Activity (Proteus mirabilis [12]): 0%; Activity (Pseudomonas aeruginosa [13]): 7%; Activity (Klebsiella pneumoniae): 0%; MIC50 (Klebsiella oxytoca): 0.06 µg/mL (≈ 0.143 µM); MIC90 (Klebsiella oxytoca): 0.125 µg/mL (≈ 0.297 µM); MIC50 (Providencia rettgeri): 0.125 µg/mL (≈ 0.297 µM); MIC90 (Providencia rettgeri): 0.25 µg/mL (≈ 0.595 µM); MIC50 (Klebsiella aerogenes): 0.06 µg/mL (≈ 0.143 µM); MIC90 (Klebsiella aerogenes): 0.25 µg/mL (≈ 0.595 µM); MIC50 (Escherichia coli [14]): 0.03 µg/mL (≈ 0.0713 µM); MIC90 (Escherichia coli [14]): 0.03 µg/mL (≈ 0.0713 µM)
C[C@@H](O)[C@H]1C(=O)N2C(C(=O)O)=C(S[C@@H]3CN[C@H](C(=O)Nc4cccc(C(=O)O)c4)C3)[C@H](C)[C@H]12 [ERTAPENEM]	0.5 µg/mL (≈ 1.05 µM)	1 µg/mL (≈ 2.1 µM)	0.5 µg/mL (≈ 1.05 µM)	1 µg/mL (≈ 2.1 µM)	1 µg/mL (≈ 2.1 µM)	32 µg/mL (≈ 67.3 µM)	≤ 0.015 µg/mL	≤ 0.015 µg/mL	0%	0%	1 µg/mL (≈ 2.1 µM)	32 µg/mL (≈ 67.3 µM)	0%	0%	1 µg/mL (≈ 2.1 µM)	32 µg/mL (≈ 67.3 µM)	73%	0%	≤ 0.015 µg/mL	0.25 µg/mL (≈ 0.526 µM)	MIC50 (Pseudomonas aeruginosa [11]): 8 µg/mL (≈ 16.8 µM); MIC90 (Pseudomonas aeruginosa [11]): 32 µg/mL (≈ 67.3 µM); Activity (Proteus mirabilis [12]): 0%; Activity (Klebsiella pneumoniae): 0%; MIC50 (Klebsiella oxytoca): ≤ 0.015 µg/mL; MIC90 (Klebsiella oxytoca): ≤ 0.015 µg/mL; MIC50 (Providencia rettgeri): ≤ 0.015 µg/mL; MIC90 (Providencia rettgeri): 0.25 µg/mL (≈ 0.526 µM); MIC50 (Klebsiella aerogenes): 0.06 µg/mL (≈ 0.126 µM); MIC90 (Klebsiella aerogenes): 0.5 µg/mL (≈ 1.05 µM); MIC50 (Escherichia coli [14]): ≤ 0.015 µg/mL; MIC90 (Escherichia coli [14]): 0.06 µg/mL (≈ 0.126 µM)
C[C@@H](O)[C@H]1C(=O)N2C(C(=O)O)=C(S[C@@H]3CN[C@H](C(=O)N(C)C)C3)[C@H](C)[C@H]12 [MEROPENEM]	0.125 µg/mL (≈ 0.326 µM)	0.25 µg/mL (≈ 0.652 µM)	0.125 µg/mL (≈ 0.326 µM)	0.25 µg/mL (≈ 0.652 µM)	1 µg/mL (≈ 2.61 µM)	16 µg/mL (≈ 41.7 µM)	≤ 0.015 µg/mL	≤ 0.015 µg/mL	0%	0%	1 µg/mL (≈ 2.61 µM)	16 µg/mL (≈ 41.7 µM)	0%	0%			73%	0%	0.06 µg/mL (≈ 0.156 µM)	0.125 µg/mL (≈ 0.326 µM)	Activity [1]: 20%; MIC50 (Pseudomonas aeruginosa [11]): 0.5 µg/mL (≈ 1.3 µM); MIC90 (Pseudomonas aeruginosa [11]): 4 µg/mL (≈ 10.4 µM); Activity (Corynebacterium xerosis): 0%; Activity [3]: 20%; Activity (Proteus mirabilis [12]): 0%; Activity (Pseudomonas aeruginosa [13]): 7%; Activity [6]: 20%; Activity (Klebsiella pneumoniae): 0%; MIC50 (Klebsiella oxytoca): 0.03 µg/mL (≈ 0.0782 µM); MIC90 (Klebsiella oxytoca): 0.06 µg/mL (≈ 0.156 µM); MIC50 (Providencia rettgeri): 0.06 µg/mL (≈ 0.156 µM); MIC90 (Providencia rettgeri): 0.125 µg/mL (≈ 0.326 µM); MIC50 (Klebsiella aerogenes): 0.06 µg/mL (≈ 0.156 µM); MIC90 (Klebsiella aerogenes): 0.5 µg/mL (≈ 1.3 µM); MIC50 (Escherichia coli [14]): 0.03 µg/mL (≈ 0.0782 µM); MIC90 (Escherichia coli [14]): 0.03 µg/mL (≈ 0.0782 µM)
